pIC50: −log10 of the molar value.
Assays:
[1] = target: T1, ALK tyrosine kinase receptor (Homo sapiens, UniProt Q9UM73); assay: Inhibition of ALK in human KARPAS299 cells assessed as phosphorylated Stat3 level after 6 hrs by Western blotting analysis; format: cell-based, KARPAS-299
In short: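 Karpas 299 cells (4 × 10^5) treated 6 h at set concentrations, with crizotinib at 10 μM as positive control; lysed in RIPA, 30 µg lysate run on 10% SDS-PAGE, PVDF blot probed for phospho-Stat3 (Tyr705) and total Stat3; ECL detection; IC50 from blot densitometry.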
Target sequence in this assay (Q9UM73 whole entry): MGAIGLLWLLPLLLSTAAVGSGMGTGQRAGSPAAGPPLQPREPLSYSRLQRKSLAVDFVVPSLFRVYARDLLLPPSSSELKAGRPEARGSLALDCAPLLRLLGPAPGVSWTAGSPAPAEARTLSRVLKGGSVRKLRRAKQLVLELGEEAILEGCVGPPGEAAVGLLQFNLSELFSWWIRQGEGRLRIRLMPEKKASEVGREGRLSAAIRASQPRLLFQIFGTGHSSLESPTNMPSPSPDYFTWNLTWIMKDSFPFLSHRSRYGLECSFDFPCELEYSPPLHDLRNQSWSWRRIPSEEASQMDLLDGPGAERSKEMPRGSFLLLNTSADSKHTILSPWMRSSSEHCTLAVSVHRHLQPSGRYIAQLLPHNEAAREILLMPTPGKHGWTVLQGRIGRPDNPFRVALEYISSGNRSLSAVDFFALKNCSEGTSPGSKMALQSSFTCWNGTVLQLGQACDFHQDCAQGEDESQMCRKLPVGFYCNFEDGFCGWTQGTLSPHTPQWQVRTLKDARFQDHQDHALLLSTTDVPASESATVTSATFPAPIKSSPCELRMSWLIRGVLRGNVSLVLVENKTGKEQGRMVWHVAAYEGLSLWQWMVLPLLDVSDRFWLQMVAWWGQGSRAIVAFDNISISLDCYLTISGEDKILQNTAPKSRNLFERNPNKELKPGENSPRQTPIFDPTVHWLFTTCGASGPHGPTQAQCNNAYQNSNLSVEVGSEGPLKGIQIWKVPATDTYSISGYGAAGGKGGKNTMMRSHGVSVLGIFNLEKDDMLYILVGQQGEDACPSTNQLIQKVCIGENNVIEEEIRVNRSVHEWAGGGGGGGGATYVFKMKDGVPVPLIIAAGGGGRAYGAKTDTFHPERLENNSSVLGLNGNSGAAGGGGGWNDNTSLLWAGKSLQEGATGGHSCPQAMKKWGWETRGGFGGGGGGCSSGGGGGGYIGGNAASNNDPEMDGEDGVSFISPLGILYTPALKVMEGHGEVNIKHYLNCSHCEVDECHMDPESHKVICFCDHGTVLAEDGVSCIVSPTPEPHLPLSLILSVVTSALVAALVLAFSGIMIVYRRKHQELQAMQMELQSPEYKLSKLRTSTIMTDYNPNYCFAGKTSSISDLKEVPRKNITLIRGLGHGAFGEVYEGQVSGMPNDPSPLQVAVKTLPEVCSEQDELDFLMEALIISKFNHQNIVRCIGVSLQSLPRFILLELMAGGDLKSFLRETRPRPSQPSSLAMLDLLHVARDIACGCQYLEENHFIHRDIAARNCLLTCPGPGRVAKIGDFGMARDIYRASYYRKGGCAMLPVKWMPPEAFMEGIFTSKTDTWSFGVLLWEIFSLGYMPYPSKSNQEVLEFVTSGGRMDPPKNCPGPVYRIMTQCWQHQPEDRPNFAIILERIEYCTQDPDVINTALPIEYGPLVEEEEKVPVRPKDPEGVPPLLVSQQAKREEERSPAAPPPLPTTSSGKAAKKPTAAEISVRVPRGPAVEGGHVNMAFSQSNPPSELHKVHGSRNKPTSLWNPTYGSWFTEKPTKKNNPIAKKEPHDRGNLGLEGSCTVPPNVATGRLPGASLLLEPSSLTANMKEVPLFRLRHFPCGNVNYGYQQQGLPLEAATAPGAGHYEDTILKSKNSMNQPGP

[2] = target: T2, Aurora kinase A (Homo sapiens) (UniProt O14965); assay: Inhibition of aurora A kinase (unknown origin) at 100 nM
T2 sequence (whole entry): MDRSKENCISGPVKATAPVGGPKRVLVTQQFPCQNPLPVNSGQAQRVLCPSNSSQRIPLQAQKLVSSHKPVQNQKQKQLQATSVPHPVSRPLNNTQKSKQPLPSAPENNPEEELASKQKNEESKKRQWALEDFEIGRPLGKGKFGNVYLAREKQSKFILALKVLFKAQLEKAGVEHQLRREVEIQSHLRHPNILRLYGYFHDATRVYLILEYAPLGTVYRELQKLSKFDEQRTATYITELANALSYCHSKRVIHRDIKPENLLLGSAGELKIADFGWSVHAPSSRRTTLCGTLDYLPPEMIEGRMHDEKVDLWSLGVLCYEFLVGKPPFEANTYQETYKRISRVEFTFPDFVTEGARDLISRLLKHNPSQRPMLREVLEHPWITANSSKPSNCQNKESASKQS

KARPAS-299 = assay: Cytotoxicity against human KARPAS299 cells after 72 hrs by XTT assay; format: functional, cell-based; conditions: KARPAS-299, 72 h
[3] = target: ALK tyrosine kinase receptor (Homo sapiens, UniProt Q9UM73, L1196M); assay: Inhibition of human ALK L1196M mutant after 30 mins by TR-FRET assay
ALK tyrosine kinase receptor (Homo sapiens, UniProt Q9UM73, L1196M), sequence (Q9UM73 19-1620 L1196M limits assumed): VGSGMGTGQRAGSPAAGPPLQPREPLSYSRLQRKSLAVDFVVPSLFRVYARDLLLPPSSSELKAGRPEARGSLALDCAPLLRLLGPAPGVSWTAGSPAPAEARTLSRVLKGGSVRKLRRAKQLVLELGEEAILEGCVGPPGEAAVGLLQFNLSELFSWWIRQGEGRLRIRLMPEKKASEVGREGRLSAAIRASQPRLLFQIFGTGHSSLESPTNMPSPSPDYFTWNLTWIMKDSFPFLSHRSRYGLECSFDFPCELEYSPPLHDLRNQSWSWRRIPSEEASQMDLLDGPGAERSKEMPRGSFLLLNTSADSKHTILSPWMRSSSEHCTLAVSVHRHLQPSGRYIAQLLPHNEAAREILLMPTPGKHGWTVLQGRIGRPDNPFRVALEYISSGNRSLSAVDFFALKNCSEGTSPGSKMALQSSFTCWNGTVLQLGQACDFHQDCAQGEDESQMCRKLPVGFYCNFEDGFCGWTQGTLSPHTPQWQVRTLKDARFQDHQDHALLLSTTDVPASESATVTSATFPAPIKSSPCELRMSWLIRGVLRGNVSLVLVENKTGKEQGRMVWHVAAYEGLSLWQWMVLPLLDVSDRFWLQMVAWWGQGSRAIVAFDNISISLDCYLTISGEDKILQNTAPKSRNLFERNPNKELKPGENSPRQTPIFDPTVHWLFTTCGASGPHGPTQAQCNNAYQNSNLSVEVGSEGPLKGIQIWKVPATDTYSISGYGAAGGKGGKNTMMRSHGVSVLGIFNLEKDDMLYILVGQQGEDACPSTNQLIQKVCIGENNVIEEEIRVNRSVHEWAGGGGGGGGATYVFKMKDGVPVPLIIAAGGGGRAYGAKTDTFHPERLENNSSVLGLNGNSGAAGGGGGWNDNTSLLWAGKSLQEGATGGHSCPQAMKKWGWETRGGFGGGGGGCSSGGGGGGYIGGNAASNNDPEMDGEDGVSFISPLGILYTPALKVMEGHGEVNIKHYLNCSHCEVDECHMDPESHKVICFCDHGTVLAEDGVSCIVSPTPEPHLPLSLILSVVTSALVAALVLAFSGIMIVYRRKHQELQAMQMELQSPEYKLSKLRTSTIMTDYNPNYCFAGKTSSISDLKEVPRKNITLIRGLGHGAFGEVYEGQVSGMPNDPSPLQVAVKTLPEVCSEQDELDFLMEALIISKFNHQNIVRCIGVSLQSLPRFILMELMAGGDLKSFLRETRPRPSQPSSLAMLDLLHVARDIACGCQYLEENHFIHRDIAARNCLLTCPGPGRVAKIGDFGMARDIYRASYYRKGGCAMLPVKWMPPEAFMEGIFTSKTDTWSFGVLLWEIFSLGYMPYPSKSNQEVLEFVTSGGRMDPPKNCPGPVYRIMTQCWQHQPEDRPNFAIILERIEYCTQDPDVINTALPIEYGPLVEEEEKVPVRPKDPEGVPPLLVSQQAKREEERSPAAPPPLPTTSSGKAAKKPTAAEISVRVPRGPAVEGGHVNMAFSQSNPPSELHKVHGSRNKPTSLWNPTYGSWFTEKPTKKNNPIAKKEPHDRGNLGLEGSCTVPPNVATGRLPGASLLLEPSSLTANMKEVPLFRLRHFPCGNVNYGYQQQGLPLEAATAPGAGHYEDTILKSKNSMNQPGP
In short: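 L1196M mutant ALK enzyme run in TR-FRET as for wild type (HEPES pH 7.1 buffer, ULight poly-GT substrate, Eu anti-phosphotyrosine detection, 30 min reaction) but with 0.5µM ATP; IC50.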

[4] = target: T1, ALK tyrosine kinase receptor; assay: Inhibition of wild type human recombinant ALK after 30 mins by TR-FRET assay
Target sequence in this assay (Q9UM73 whole entry): as the sequence (Q9UM73 whole entry) above

[5] = target: T1, ALK tyrosine kinase receptor; assay: Inhibition of ALK in human KARPAS299 cells assessed as phosphorylated ALK level; conditions: for inhibition: KARPAS-299
[6] = target: Macrophage-stimulating protein receptor (Homo sapiens) (UniProt Q04912); assay: Inhibition of RON (unknown origin) at 100 nM
[7] = target: Cyclin-dependent kinase 2 (Homo sapiens) (UniProt P24941); assay: Inhibition of CDK2 (unknown origin) at 100 nM
[8] = target: Hepatocyte growth factor receptor (Homo sapiens) (UniProt P08581); assay: Inhibition of c-Met (unknown origin) at 100 nM
[9] = target: Vascular endothelial growth factor receptor 2 (Homo sapiens) (UniProt P35968); assay: Inhibition of KDR (unknown origin) at 100 nM
Vascular endothelial growth factor receptor 2 (Homo sapiens), sequence (P35968 whole entry): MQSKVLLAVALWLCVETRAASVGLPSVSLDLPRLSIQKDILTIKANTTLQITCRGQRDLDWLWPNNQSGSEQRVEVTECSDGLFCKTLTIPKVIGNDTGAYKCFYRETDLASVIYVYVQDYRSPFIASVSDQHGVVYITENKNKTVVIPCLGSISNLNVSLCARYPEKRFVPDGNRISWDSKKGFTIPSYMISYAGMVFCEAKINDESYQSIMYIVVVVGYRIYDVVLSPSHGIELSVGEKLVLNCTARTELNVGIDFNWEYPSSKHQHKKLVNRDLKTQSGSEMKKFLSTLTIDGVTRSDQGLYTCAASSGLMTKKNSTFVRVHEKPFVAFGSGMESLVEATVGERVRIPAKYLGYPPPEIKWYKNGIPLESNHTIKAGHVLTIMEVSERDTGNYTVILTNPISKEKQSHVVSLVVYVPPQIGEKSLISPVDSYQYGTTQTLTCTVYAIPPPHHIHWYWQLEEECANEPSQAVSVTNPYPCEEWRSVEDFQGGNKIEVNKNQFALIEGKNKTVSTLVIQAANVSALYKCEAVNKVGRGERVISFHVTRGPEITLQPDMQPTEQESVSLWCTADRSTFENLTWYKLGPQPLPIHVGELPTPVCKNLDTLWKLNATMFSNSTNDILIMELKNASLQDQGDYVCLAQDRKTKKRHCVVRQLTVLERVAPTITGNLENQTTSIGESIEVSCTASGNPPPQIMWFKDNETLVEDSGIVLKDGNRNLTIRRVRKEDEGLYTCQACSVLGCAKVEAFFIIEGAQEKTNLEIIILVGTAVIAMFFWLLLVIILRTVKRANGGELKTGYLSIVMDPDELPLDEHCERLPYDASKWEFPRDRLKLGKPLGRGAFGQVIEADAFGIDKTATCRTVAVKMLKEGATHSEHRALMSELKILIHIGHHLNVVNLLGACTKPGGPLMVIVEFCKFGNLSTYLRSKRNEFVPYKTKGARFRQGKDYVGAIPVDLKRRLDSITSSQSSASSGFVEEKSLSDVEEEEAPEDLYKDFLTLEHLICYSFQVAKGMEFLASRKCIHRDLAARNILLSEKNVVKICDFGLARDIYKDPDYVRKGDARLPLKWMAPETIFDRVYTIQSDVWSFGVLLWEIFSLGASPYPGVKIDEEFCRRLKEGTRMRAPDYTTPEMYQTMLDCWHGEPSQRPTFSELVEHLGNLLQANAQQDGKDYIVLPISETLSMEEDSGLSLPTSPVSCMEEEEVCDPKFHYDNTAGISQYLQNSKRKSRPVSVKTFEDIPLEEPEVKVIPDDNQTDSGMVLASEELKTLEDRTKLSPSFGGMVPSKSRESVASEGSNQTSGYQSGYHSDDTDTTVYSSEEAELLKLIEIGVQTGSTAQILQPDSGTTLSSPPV

[10] = target: Fibroblast growth factor receptor 1 (Homo sapiens) (UniProt P11362); assay: Inhibition of FGFR1 (unknown origin) at 100 nM
Homo sapiens = organism: Homo sapiens; assay: Selectivity ratio of IC50 for aurora A kinase (unknown origin) to IC50 for human recombinant ALK

| pIC50 [1] | inhibition [2] | pIC50 [3] | pIC50 [4] | pIC50 [5] | inhibition [5] | inhibition [6] | inhibition [7] | inhibition [8] | inhibition [9] | inhibition [10] | Ratio IC50 (Homo sapiens) | SMILES | pIC50 (KARPAS-299) |
| --- | --- | --- | --- | --- | --- | --- | --- | --- | --- | --- | --- | --- | --- |
| 5.52 | 74% | 6.59 | 7.15 | 5.41 | Dose-dependent effect |  |  |  |  |  |  | Cn1cc(-c2cnc3[nH]cc(-c4cnn(Cc5ccc(F)cc5)c4)c3c2)cn1 | 5.75 |
|  | 84% | 6.85 | 7.05 |  |  | 21% | 41% | 7% | 28% | 14% |  | Cn1cc(-c2cnc3[nH]cc(-c4cnn(Cc5ccccc5)c4)c3c2)cn1 | 5.52 |
| 6.86 | 84% | 7.46 | 8.25 | 6.66 | Dose-dependent effect |  |  |  |  |  | 2 | Cn1cc(-c2cnc3[nH]cc(-c4cnn(Cc5cccc(F)c5)c4)c3c2)cn1 | 6.33 |
| 5.80 | 75% | 6.91 | 7.54 | 6.05 | Dose-dependent effect |  |  |  |  |  |  | Cn1cc(-c2cnc3[nH]cc(-c4cnn(Cc5cc(F)ccc5F)c4)c3c2)cn1 | 5.92 |
|  |  | 6.37 | 7.20 |  |  |  |  |  |  |  | 3 | Cc1nn(Cc2cc(F)ccc2F)c(C)c1-c1c[nH]c2ncc(-c3cnn(C)c3)cc12 |  |
|  |  | 6.51 | 7.59 |  |  |  |  |  |  |  | 30 | Cc1nn(Cc2cc(F)cc(F)c2)c(C)c1-c1c[nH]c2ncc(-c3cnn(C)c3)cc12 |  |
|  | 85% | 6.82 | 7.49 |  |  |  |  |  |  |  |  | Cn1cc(-c2cnc3[nH]cc(-c4cnn(Cc5cccc(C#N)c5)c4)c3c2)cn1 | 5.79 |
| 6.01 | 84% | 6.42 | 7.08 | 5.48 | Dose-dependent effect |  |  |  |  |  |  | Cn1cc(-c2cnc3[nH]cc(-c4cnn(Cc5ccc(F)c(F)c5)c4)c3c2)cn1 | 5.65 |
|  |  | 6.09 | 7.01 |  |  |  |  |  |  |  |  | Cn1cc(-c2cnc3[nH]cc(-c4cnn(Cc5cccc(C(=O)O)c5)c4)c3c2)cn1 | < 5.00 |
|  | 64% | 6.65 | 7.07 |  |  |  |  |  |  |  |  | Cn1cc(-c2cnc3[nH]cc(-c4cnn(Cc5ccccc5F)c4)c3c2)cn1 | 5.68 |
|  |  |  | 7.15 |  |  |  |  |  |  |  |  | Cn1cc(-c2cnc3[nH]cc(-c4cnn(Cc5cccc([N+](=O)[O-])c5)c4)c3c2)cn1 | 5.73 |
|  |  |  | 7.55 |  |  |  |  |  |  |  |  | Cn1cc(-c2cnc3[nH]cc(-c4cnn(Cc5cccc(N)c5)c4)c3c2)cn1 | 5.44 |
| 6.01 | 87% | 6.84 | 7.52 | 5.51 | Dose-dependent effect |  |  |  |  |  |  | Cn1cc(-c2cnc3[nH]cc(-c4cnn(Cc5cccc(Cl)c5)c4)c3c2)cn1 | 6.07 |
|  | 74% | 7.33 | 8.22 |  |  |  |  |  |  |  |  | Cn1cc(-c2cnc3[nH]cc(-c4cnn(Cc5cc(F)cc(F)c5)c4)c3c2)cn1 | 6.18 |
|  | 84% | 6.33 | 6.61 |  |  |  |  |  |  |  |  | Cn1cc(-c2cnc3[nH]cc(-c4cnn(Cc5cccc(C(F)(F)F)c5)c4)c3c2)cn1 | 6.00 |
|  |  | 7.25 | 8.22 |  |  |  |  |  |  |  | 6 | Cc1nn(Cc2cccc(F)c2)cc1-c1c[nH]c2ncc(-c3cnn(C)c3)cc12 |  |
|  | 93% | 6.70 | 7.39 |  |  |  |  |  |  |  |  | Cn1cc(-c2cnc3[nH]cc(-c4cnn(Cc5cccc(O)c5)c4)c3c2)cn1 | 5.47 |
|  |  | 6.56 | 7.51 |  |  |  |  |  |  |  | 11 | Cc1nn(Cc2cccc(F)c2)c(C)c1-c1c[nH]c2ncc(-c3cnn(C)c3)cc12 |  |

Reference: ChEMBL document CHEMBL2417505, “Discovery of 7-azaindole based anaplastic lymphoma kinase (ALK) inhibitors: wild type and mutant (L1196M) active compounds with unique binding mode” (Bioorg Med Chem Lett, 2013)
